From PubChem BioAssay come the findings set out here.

Activity calls are given as the source filed them.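 Rule for the calls, unless noted: active = inhibition of the reporter signal at or above 50%; inactive = inhibition below 50%.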

Assay [1] is described as follows: inhibitors of TNFa-induced NFkB p65 translocation, primary screen, imaging, HUVEC, MLSMR starter and 10KST1 sets (AID 438;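 active = inhibition above 20% together with a positive visual image hit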;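 note: compound added about 3h40 before a 20 min TNFalpha stimulation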;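 for inhibition: signal is the nuclear over cytoplasmic p65 intensity ratio per well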). The following applies: HUVEC TNFa-induced p65 nuclear translocation; cell count: measured here: nuclei count (cytotoxicity indicator), at 2.08 µM; inhibition: at 2 µM, stronger effect = higher value, 0% TNFa-plus-vehicle, 100% no-TNFa wells.
Assay [2] in a line: inhibitors of mutant huntingtin aggregation, primary screen, imaging, exon1htt(103Q)mCFP cells, high-content imaging (AID 483;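 active = visual image review flags a hit and inhibition of aggregation exceeds 20%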;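 note: compound exposure lasted 3 days before fixation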;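 for nuclei count: percent of the per-plate median nuclei count of sample wells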). The settings on record: exon1htt(103Q)mCFP cell line, aggregate imaging, at 2 µM; inhibition of aggregation: stronger effect = higher value; nuclei count: measured here: cell count, toxicity.
Assay [3] in a line: inhibitors of E-selectin induction by TNFa, primary screen, imaging, HUVEC, immunofluorescence, MLSMR starter and 10KST1 sets (AID 487;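 active = visually confirmed hit in the image check and inhibition above 20%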;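 for inhibition: signal is fraction of cell area covered by stained E-selectin grains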;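 for nuclei count: 100% = median nuclei count of all wells on the same plate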). The following applies: HUVEC TNFalpha-induced E-selectin immunofluorescence imaging, at 2 µM; inhibition: stronger effect = higher value; nuclei count: measured here: cell number, toxicity.
Assay [4] addresses Voltage-gated potassium channel subunit beta-2 (Rattus norvegicus) (UniProt P62483). Description: KvBeta enzyme negative modulators, primary screen, biochemical, NADPH fluorescence (AID 622;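 active = fluorescence slope higher than the sample average by over 3 SD, cut at about -0.22 in these data, passing the limit was not always enough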;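 note: slope of raw intensity against log time taken from 70 to 1610 s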). The following applies: recombinant KvBeta, 4-cyanobenzaldehyde reduction, at 10 µM, stronger effect = higher value.
The target is the same in assay [5]. The experiment in a line: KvBeta positive modulators, primary screen, biochemical, NADPH fluorescence (AID 623;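 active = NADPH fluorescence slope more negative than the mean of all samples by about 3 SD, 99.7% confidence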;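 note: fluorescence intensity change per second fitted from 20 to 320 s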). The following applies: Recombinant KvBeta, NADPH fluorescence decrease slope, 10 min; at 10 µM; stronger effect = lower value.
The target of assay [6] is Muscarinic acetylcholine receptor M4 (Homo sapiens) (UniProt P08173). The experiment in a line: compounds altering M4/GIRK thallium flux, either direction, primary screen, M4 allosteric agonist project, cell-based, HEK293 M4/GIRK, BTC-AM (AID 625;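 active = fluorescence slope after compound addition differing from the mean of all tested samples at 99.7% confidence, mostly higher but some lower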;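 note: thallium influx through GIRK channels coupled to M4 in HEK293 cells with BTC-AM dye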). The settings on record: at 10 µM, actives lie on both sides. An outline of the steps: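 assay system = HEK293 cells with M4 receptor and GIRK channels | medium = pH 7.3 thallium assay buffer | doses = 10 µM final, single point | timing = cells overnight at 37 °C, BTC-AM loading 1 h, reads 2 min total | signal = BTC-AM fluorescence, 1 Hz kinetic reads | read-out = post-addition slope, 15–24 s, of baseline-normalized fluorescence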
Chain of Muscarinic acetylcholine receptor M4 (Homo sapiens) (P08173 whole entry, looked up): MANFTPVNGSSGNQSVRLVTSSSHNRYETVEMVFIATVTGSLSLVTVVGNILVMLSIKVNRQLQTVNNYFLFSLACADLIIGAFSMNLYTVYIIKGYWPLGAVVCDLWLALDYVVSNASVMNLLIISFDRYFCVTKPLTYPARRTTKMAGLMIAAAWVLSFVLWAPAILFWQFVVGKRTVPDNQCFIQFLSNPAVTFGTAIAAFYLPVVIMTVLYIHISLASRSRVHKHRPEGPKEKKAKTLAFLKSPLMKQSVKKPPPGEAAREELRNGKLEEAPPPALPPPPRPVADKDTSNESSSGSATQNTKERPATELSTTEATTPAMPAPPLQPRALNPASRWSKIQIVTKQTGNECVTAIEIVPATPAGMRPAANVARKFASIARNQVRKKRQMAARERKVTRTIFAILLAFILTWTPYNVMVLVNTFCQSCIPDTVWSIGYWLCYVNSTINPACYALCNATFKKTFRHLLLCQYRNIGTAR

Assay [7] can be described thus: inhibitors of Sendai virus-induced IRF3 signaling, primary screen, TLR/RLR signaling modifier project, cell-based, Sendai virus stimulus, luciferase, 10K MLSCN set (AID 602276;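 active = inhibition at or above 50% at 10 µM; inactive = inhibition below 50%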;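 note: firefly luciferase from ISG56 promoter only with Renilla not read in this screen; 0% = Sendai virus plus DMSO and 100% = medium plus DMSO without virus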). The following applies: HEK293 RL24 IRF3 luciferase reporter, at 10 µM, stronger effect = higher value. (A reporter such as luciferase makes a cellular process visible.)
Assay [8] in a line: inhibitors of poly I:C-induced TLR3 signaling, primary screen, cell-based, poly I:C stimulus, luciferase, 10K MLSCN set (AID 602277). The following applies: HEK293-TLR3 RL24 IRF3 luciferase reporter, at 10 µM, stronger effect = higher value.

Chain of Voltage-gated potassium channel subunit beta-2 (Rattus norvegicus) (P62483 whole entry, looked up): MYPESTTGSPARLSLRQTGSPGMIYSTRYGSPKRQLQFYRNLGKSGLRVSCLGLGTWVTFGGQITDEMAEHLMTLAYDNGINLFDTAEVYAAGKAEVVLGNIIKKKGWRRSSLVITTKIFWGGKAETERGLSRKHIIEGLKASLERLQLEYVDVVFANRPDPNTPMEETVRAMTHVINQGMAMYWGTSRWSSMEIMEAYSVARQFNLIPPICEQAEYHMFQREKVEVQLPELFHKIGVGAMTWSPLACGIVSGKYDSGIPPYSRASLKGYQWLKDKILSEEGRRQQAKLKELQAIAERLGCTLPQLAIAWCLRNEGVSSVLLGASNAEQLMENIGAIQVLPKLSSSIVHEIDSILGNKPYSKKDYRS

Broadly, the inhibition is the drop in the measured response relative to a control, in per cent. With `O=C(C1CCN(S(=O)(=O)Cc2ccccc2)CC1)N1CCN(c2ncccn2)CC1`, the cell count in assay [1] was determined as 354. Also, the inhibition was -9.2% (inactive) in assay [1], 34.3% (inactive) in assay [3], -3.88% (inactive) in assay [7] and -4.47% (inactive) in assay [8]. The inhibition of aggregation in assay [2] is 0.1% (inactive). In addition, the nuclei count in assay [2] is 67%; in assay [3], 96.8%. For the same compound, the fluorescence slope in assay [4] was -0.431 (inactive); in assay [6], 0.00525 (inactive). Further, the NADPH fluorescence slope in assay [5] was -0.000431 (inactive).

In the case of `Cc1c(NC(=O)C(C)OC(=O)COc2cccc3c2OC(C)(C)C3)c(=O)n(-c2ccccc2)n1C` (stereo not drawn), the cell count in assay [1] came to 652. The inhibition in assay [1] is -11.6% (inactive); in assay [3], -45.4% (inactive); in assay [7], 4.56% (inactive); in assay [8] it was 14.8% (inactive). Moreover, the inhibition of aggregation in assay [2] is -3.5% (inactive). The nuclei count came to 129% in assay [2] and 122% in assay [3]. For the same compound, the figures for the fluorescence slope in assay [4] and in assay [6] were -0.59 (inactive) and 0.00305 (inactive), respectively. Further, in assay [5], the NADPH fluorescence slope was -7.7e-05 (inactive).

For `CC(=O)Nc1ccc(S(=O)(=O)N(CC(=O)O)Cc2ccccc2)cc1`, the cell count in assay [1] was 487. In addition, the inhibition is 6% (inactive) in assay [1], -167% (inactive) in assay [3], 8.06% (inactive) in assay [7] and 14.2% (inactive) in assay [8]. Moreover, the inhibition of aggregation in assay [2] was 4.7% (inactive). Besides, the nuclei count in assay [2] amounted to 107%; in assay [3] it was 130%. Further, the fluorescence slope is -0.575 (inactive) in assay [4] and 0.00557 (inactive) in assay [6]. The NADPH fluorescence slope in assay [5] was -4.6e-05 (inactive).

For the compound `COc1ccc(N2CCN(c3ncnc4c3cnn4-c3ccc(C)cc3C)CC2)cc1`, the cell count in assay [1] stood at 683. Moreover, the inhibition in assay [1] was -10.9% (inactive); in assay [3], -33.1% (inactive); in assay [7], 5.2% (inactive); in assay [8], -20.2% (inactive). For the same compound, the inhibition of aggregation in assay [2] was -20.3% (inactive). In addition, the nuclei count in assay [2] was 117%; in assay [3] it was 98%. In addition, the fluorescence slope in assay [4] is -0.558 (inactive); in assay [6] it was 0.00551 (inactive). The NADPH fluorescence slope in assay [5] is -4.3e-05 (inactive).

Consider `CCOC(=O)c1c(C)oc2ccc(OCC(=O)N(CC)CC)cc12`, for which, in assay [1], the cell count was 422. Moreover, the inhibition in assay [1] is -1.7% (inactive); in assay [3], -63% (inactive); in assay [7], 8.2% (inactive); in assay [8], 7.27% (inactive). For the same compound, in assay [2], the inhibition of aggregation was -2.3% (inactive). The results for the nuclei count in assay [2] and in assay [3] were 95.5% and 104%, respectively. Besides, the results for the fluorescence slope in assay [4] and in assay [6] were -0.449 (inactive) and 0.00589 (inactive), respectively. Besides, the NADPH fluorescence slope in assay [5] is -1.9e-05 (inactive).

Regarding `Cc1ccc(C)c(N2C(=O)CN=C2Nc2ccccc2Cl)c1`, the cell count in assay [1] was 441. Moreover, the inhibition in assay [1] is 14.6% (inactive); in assay [3] it was 18.2% (inactive); in assay [7] it was 13% (inactive); in assay [8], 24.3% (inactive). In addition, the inhibition of aggregation in assay [2] was 0.8% (inactive). In addition, the nuclei count was found to be 96.7% in assay [2] and 113% in assay [3]. Besides, the fluorescence slope in assay [4] is -0.577 (inactive); in assay [6] it was 0.00593 (inactive). The NADPH fluorescence slope in assay [5] was -4.1e-05 (inactive).

For the compound `CCN(Cc1nc2ccccc2c(=O)[nH]1)Cc1nc2cc(OC)c(OC)cc2c(=O)[nH]1`, the cell count in assay [1] was 403. Moreover, the inhibition was -19.9% (inactive) in assay [1], -17.4% (inactive) in assay [3], -12.7% (inactive) in assay [7] and -12.6% (inactive) in assay [8]. Besides, in assay [2], the inhibition of aggregation is 0% (inactive). The nuclei count in assay [2] is 113%; in assay [3], 144%. Also, the fluorescence slope is -0.324 (inactive) in assay [4] and 0.00825 (inactive) in assay [6]. Moreover, in assay [5], the NADPH fluorescence slope is -3.7e-06 (inactive).

Consider `Nc1cc(C(=O)O)ccc1Nc1ccc(F)c(F)c1`, for which, in assay [1], the cell count came out at 693. For the same compound, the inhibition in assay [1] was -22.9% (inactive); in assay [3], 6.9% (inactive); in assay [7] it was -5.42% (inactive); in assay [8], -4.51% (inactive). In addition, the inhibition of aggregation in assay [2] is -0.6% (inactive). The figures for the nuclei count in assay [2] and in assay [3] were 124% and 96.9%, respectively. The fluorescence slope in assay [4] is -0.44 (inactive); in assay [6], 0.00669 (inactive). Moreover, the NADPH fluorescence slope in assay [5] is 0.000103 (inactive).

For the compound `Cc1ccc(OC(=O)NC2CCS(=O)(=O)C2)cc1C` (stereo not drawn), in assay [1], the cell count amounted to 395. Further, the inhibition in assay [1] was -0.3% (inactive); in assay [3], -107% (inactive); in assay [7], 12.7% (inactive); in assay [8], 17.3% (inactive). For the same compound, the inhibition of aggregation in assay [2] was -6.1% (inactive). Also, the values for the nuclei count in assay [2] and in assay [3] were 98.6% and 116%, respectively. Moreover, the fluorescence slope in assay [4] is -0.617 (inactive); in assay [6], 0.00398 (inactive). Also, in assay [5], the NADPH fluorescence slope is -2.5e-07 (inactive).

For `COc1cc(OC)cc(C(=O)N2CCN(C(=O)c3ccc(OC)c(OC)c3)CC2)c1`, in assay [1], the cell count was found to be 358. In addition, the inhibition in assay [1] was -2% (inactive); in assay [3] it was -20.6% (inactive); in assay [7] it was 4.07% (inactive); in assay [8] it was 14.7% (inactive). Besides, in assay [2], the inhibition of aggregation is -5.3% (inactive). Further, the nuclei count in assay [2] came to 126%; in assay [3] it was 89.3%. The fluorescence slope was -0.603 (inactive) in assay [4] and 0.00572 (inactive) in assay [6]. The NADPH fluorescence slope in assay [5] is 3.5e-06 (inactive).

In the case of `COc1ccc(-c2cc3nc4n(c(=O)c3s2)CCC4)cc1`, in assay [1], the cell count came to 433. For the same compound, the inhibition in assay [1] is 3% (inactive); in assay [3] it was -96.4% (inactive); in assay [7], 12.2% (inactive); in assay [8], -34.7% (inactive). Moreover, the inhibition of aggregation in assay [2] is 4.8% (inactive). In addition, the figures for the nuclei count in assay [2] and in assay [3] were 88.6% and 139%, respectively. Also, the fluorescence slope is -0.467 (inactive) in assay [4] and 0.0055 (inactive) in assay [6]. For the same compound, in assay [5], the NADPH fluorescence slope is -3.4e-05 (inactive).

With `Cc1ccc(-c2[nH]nc3c2C(c2ccoc2)C(C#N)=C(N)O3)cc1C` (stereo not drawn), the cell count in assay [1] was 853. In addition, the inhibition in assay [1] was 3.6% (inactive); in assay [3], -111% (inactive); in assay [7], 23.8% (inactive); in assay [8] it was 16.8% (inactive). In addition, the inhibition of aggregation in assay [2] is 7.7% (inactive). In addition, the values for the nuclei count in assay [2] and in assay [3] were 92.5% and 126%, respectively. Besides, the results for the fluorescence slope in assay [4] and in assay [6] were -0.474 (inactive) and 0.00509 (inactive), respectively. In addition, the NADPH fluorescence slope in assay [5] was -5.3e-05 (inactive).

As to `CCOC(=O)N1CCC(NC(=O)c2ccc3c(c2)N(C)CCS3)CC1`, in assay [1], the cell count came out at 368. Further, the inhibition was -0.7% (inactive) in assay [1], -131% (inactive) in assay [3], 13% (inactive) in assay [7] and 21.9% (inactive) in assay [8]. In assay [2], the inhibition of aggregation was 17.8% (inactive). Moreover, the nuclei count in assay [2] was found to be 113%; in assay [3] it was 126%. Besides, the fluorescence slope is -0.0303 (active) in assay [4] and 0.00744 (inactive) in assay [6]. Further, the NADPH fluorescence slope in assay [5] was 1.7e-06 (inactive).
